In ChEMBL document CHEMBL1134728, “Heterocyclic substituted anthralin derivatives as inhibitors of keratinocyte growth and inducers of differentiation” (Bioorg Med Chem Lett, 2001):

Assays:
[1] = Deoxyribose degradation measured as hydroxyl radical generation in HaCaT cell at 75 uM expressed as malondialdehyde released; assay type: functional, Homo sapiens
[2] = Compound was tested for the induction of HaCaT keratinocyte differentiation at 1 uM expressed as the amount of cross-linked protein in cornified envelope assay; assay type: functional, Homo sapiens
Summary of the method: (§1)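 Terminal differentiation of HaCaT keratinocytes measured as insoluble cross-linked protein envelopes, using a modified method; protein in envelope preparations quantified by Bradford. Value is the difference in cross-linked protein per mg protein between treated and vehicle-control cells; means ± SEM of three independent experiments; significance vs vehicle p < 0.05.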

[3] = Antiproliferative activity against growth of HaCaT cell was determined; assay type: functional, cell-based; settings: Homo sapiens
[4] = Compound was tested for the induction of HaCaT keratinocyte differentiation at 5 uM expressed as the amount of cross-linked protein in cornified envelope assay; assay type: functional, Homo sapiens; summary of the method: as §1
[5] = Compound was tested for the induction of HaCaT keratinocyte differentiation at 10 uM expressed as the amount of cross-linked protein in cornified envelope assay; assay type: functional, Homo sapiens; summary of the method: as §1
[6] = Activity of LDH release in HaCaT cells after treatment with 2 uM concentration of the compound; assay type: functional, Homo sapiens
Summary of the method: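 LDH activity (mU) released into the HaCaT culture medium after compound treatment, taken as a marker of plasma membrane integrity and cytotoxicity; compared against vehicle controls; N=3.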

## O=C1c2c(O)cccc2C(C(=O)c2cccs2)c2cccc(O)c21
[1]
  DD: 0.65 uM mM-1
[2]
  Amount of cross-linked protein: -0.9 (ug of cross-linked protein) (mg of protein)-1
[3]
  IC50: > 5000 nM
[4]
  Amount of cross-linked protein: 0.7 (ug of cross-linked protein) (mg of protein)-1
[5]
  Amount of cross-linked protein: 3.7 (ug of cross-linked protein) (mg of protein)-1

## O=C1c2c(O)cccc2C(C(=O)c2ccc[nH]2)c2cccc(O)c21
[1]
  DD: 1.77 uM mM-1
[6]
  LDH release: 202 MU
[2]
  Amount of cross-linked protein: 2.3 (ug of cross-linked protein) (mg of protein)-1
[3]
  IC50: 600 nM
[4]
  Amount of cross-linked protein: 5.7 (ug of cross-linked protein) (mg of protein)-1
[5]
  Amount of cross-linked protein: 6.5 (ug of cross-linked protein) (mg of protein)-1

## O=C1c2c(O)cccc2Cc2cccc(O)c21 [ANTHRALIN]
[1]
  DD: 2.89 uM mM-1
[6]
  LDH release: 294 mU
[2]
  Amount of cross-linked protein: 3.7 (ug of cross-linked protein) (mg of protein)-1
[3]
  IC50: 700 nM
[4]
  Amount of cross-linked protein: 4.9 (ug of cross-linked protein) (mg of protein)-1
[5]
  Amount of cross-linked protein: 5.8 (ug of cross-linked protein) (mg of protein)-1

## O=C1c2c(O)cccc2C(C(=O)c2ccsc2)c2cccc(O)c21
[1]
  DD: 0.82 uM mM-1
[2]
  Amount of cross-linked protein: -0.6 (ug of cross-linked protein) (mg of protein)-1
[3]
  IC50: > 5000 nM
[4]
  Amount of cross-linked protein: 0.6 (ug of cross-linked protein) (mg of protein)-1
[5]
  Amount of cross-linked protein: 3.4 (ug of cross-linked protein) (mg of protein)-1

## O=C1c2c(O)cccc2C(C(=O)c2cc3ccccc3[nH]2)c2cccc(O)c21
[1]
  DD: 0.17 uM mM-1
[6]
  LDH release: 167 mU
[2]
  Amount of cross-linked protein: 2 (ug of cross-linked protein) (mg of protein)-1
[3]
  IC50: 700 nM
[4]
  Amount of cross-linked protein: 4.8 (ug of cross-linked protein) (mg of protein)-1
[5]
  Amount of cross-linked protein: 5.7 (ug of cross-linked protein) (mg of protein)-1

## O=C1c2c(O)cccc2C(C(=O)c2ccccc2)c2cccc(O)c21
[1]
  DD: 2.31 uM mM-1
[3]
  IC50: > 5000 nM

## O=C1c2c(O)cccc2C(C(=O)/C=C/c2cccs2)c2cccc(O)c21
[1]
  DD: 1.13 uM mM-1
[6]
  LDH release: 166 mU
[2]
  Amount of cross-linked protein: 2 (ug of cross-linked protein) (mg of protein)-1
[3]
  IC50: 4200 nM
[4]
  Amount of cross-linked protein: 5 (ug of cross-linked protein) (mg of protein)-1
[5]
  Amount of cross-linked protein: 5.6 (ug of cross-linked protein) (mg of protein)-1

## O=C1c2c(O)cccc2C(C(=O)/C=C/c2ccco2)c2cccc(O)c21
[1]
  DD: 1.69 uM mM-1
[6]
  LDH release: 147 mU
[2]
  Amount of cross-linked protein: -0.2 (ug of cross-linked protein) (mg of protein)-1
[3]
  IC50: 1500 nM
[4]
  Amount of cross-linked protein: 0.6 (ug of cross-linked protein) (mg of protein)-1
[5]
  Amount of cross-linked protein: 1.9 (ug of cross-linked protein) (mg of protein)-1

## O=C1c2c(O)cccc2C(C(=O)c2ccco2)c2cccc(O)c21
[1]
  DD: 0.41 uM mM-1
[6]
  LDH release: 242 mU
[2]
  Amount of cross-linked protein: 0.5 (ug of cross-linked protein) (mg of protein)-1
[3]
  IC50: 1200 nM
[4]
  Amount of cross-linked protein: 3.5 (ug of cross-linked protein) (mg of protein)-1
[5]
  Amount of cross-linked protein: 5.8 (ug of cross-linked protein) (mg of protein)-1

## O=C1c2cccc(O)c2C(=O)c2c(O)cccc21 [DANTHRON]
[2]
  Amount of cross-linked protein: 0.6 (ug of cross-linked protein) (mg of protein)-1
[4]
  Amount of cross-linked protein: -0.1 (ug of cross-linked protein) (mg of protein)-1
[5]
  Amount of cross-linked protein: 0 (ug of cross-linked protein) (mg of protein)-1
